The results in this text go back to ChEMBL document CHEMBL1155449, “Peptide HIV-1 integrase inhibitors from HIV-1 gene products” (J Med Chem, 2010).

The target of series [1] is T1, Human immunodeficiency virus type 1 integrase (Human immunodeficiency virus 1, UniProt Q7ZJM1). As to the kind of experiment: Inhibition of HIV1 integrase 3'-end processing activity after 1 hr by densitometric analysis.
Series [2] has as its target T1, Human immunodeficiency virus type 1 integrase. The series is described as follows: Inhibition of HIV1 integrase strand transfer activity after 1 hr by densitometric analysis.
Series [3] addresses Human immunodeficiency virus type 1 integrase (Human immunodeficiency virus 1) (UniProt Q7ZJM1). As to the kind of experiment: Inhibition of HIV1 HXB2 integrase-mediated integrate viral genome production in CD4/CXCR4-expressing human NP2 cells assessed as production of integrate viral genome at 0.5 uM measured on day 2 post viral infection by quantitative RT-PCR analysis. The class given is cell-based. More on the design: scale not given: the % may be the effect or the level left. In a few lines: (§1)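 NP2-CD4-CXCR4 cells infected with HIV-1 HXB2 with or without 0.5 μM peptide (DMSO control). Genomic DNA extracted day 2 post-infection. Viral DNA quantified by real-time PCR for strong-stop DNA, late reverse-transcription products, Alu-LTR (integrated) and 2-LTR (end-joined) products. Each is expressed as % of the DMSO-treated control.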

Series [4] concerns Human immunodeficiency virus 1. The series is described as follows: Antiviral activity against HIV1 HXB2 infected in CD4/CXCR4-expressing human NP2 cells assessed as total genome of infected virus at 0.5 uM measured on day 2 post viral infection by quantitative RT-PCR analysis relative to control. In kind it is functional. The method, boiled down:
as §1

In series [5] the test system is Human immunodeficiency virus 1. As to the kind of experiment: Antiviral activity against HIV1 HXB2 infected in CD4/CXCR4-expressing human NP2 cells assessed as generation of viral DNA at late stage of reverse transcription at 0.5 uM measured on day 2 post viral infection by quantitative RT-PCR analysis relative to control. In kind it is functional. The method, boiled down: as §1

The subject of series [6] is MT4. As to the kind of experiment: Cytotoxicity against human MT4 cells assessed as firefly luciferase activity at 1 to 100 uM after 6 to 7 days by chemiluminescence assay. In kind it is cell-based. Conditions: mt4, 100 µM. In a few lines: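 1×10^3 MT-4 Luc cells constitutively expressing luciferase were exposed to varying peptide concentrations in the HIV-1 HXB2 (ca. 0.2-10 ng p24) infection format. Cells lysed after 6-7 d and luciferase measured by chemiluminescence. Cytotoxicity is read as loss of luciferase signal.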

Series [7] relates to Human immunodeficiency virus 1. As to the kind of experiment: Antiviral activity against HIV1 JRCSF infected in CD4/CCR5-expressing human NP2 cells assessed as inhibition of viral p24 antigen production measured on day 4 post viral infection by ELISA. The class given is functional, organism-based. Particulars: JRCSF ISOLATE. In a few lines: (§2)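 1×10^5 NP2-CD4-CCR5 cells incubated 30 min at room temperature with HIV-1 JR-CSF supernatant (ca. 0.2-50 ng p24), washed and cultured with varying peptide concentrations. Supernatant p24 measured by ELISA on day 4 post-infection.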

Series [8] deals with Human immunodeficiency virus 1. The series is described as follows: Antiviral activity against HIV1 HXB2 infected in human MT4 cells assessed as inhibition of viral p24 antigen production at 0.5 uM measured on day 4 post viral infection by ELISA. The class given is functional, organism-based. The method, boiled down:
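1×10^5 MT-4 cells incubated 30 min at room temperature with HIV-1 HXB2 supernatant (ca. 0.2-50 ng p24), washed and cultured with 0.5 μM peptide or without. Supernatants collected at several time points for p24 ELISA, with cells passaged as needed.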

Series [9] deals with Human immunodeficiency virus type 1 reverse transcriptase (Human immunodeficiency virus 1, UniProt Q72547). As to the kind of experiment: Inhibition of HIV1 reverse transcriptase-associated ribonuclease H activity by fluorescence assay.
Series [10] deals with Human immunodeficiency virus 1. The series is described as follows: Antiviral activity against HIV1 JRCSF infected in CD4/CCR5-expressing human NP2 cells assessed as inhibition of viral p24 antigen production at 0.8 uM measured on day 4 post viral infection by ELISA. The class given is functional. Particulars: Human immunodeficiency virus 1, JRCSF ISOLATE, NP2, 96 h. In a few lines: as §2

Series [11] can be described thus: Selectivity index, ratio of cytotoxicity against human MT4 cells to antiviral activity against HIV1 JRCSF infected in CD4/CCR5-expressing human NP2 cells. Particulars: read-out: Selectivity Index. The class given is toxicity, cell-based.
For series [12], the system named is Human immunodeficiency virus 1. As to the kind of experiment: Antiviral activity against HIV1 HXB2 infected in CD4/CXCR4-expressing human NP2 cells assessed as host cellular enzyme catalyzed end-joined viral genome production at 0.5 uM measured on day 2 post viral infection by quantitative RT-PCR analysis relative to control. In kind it is functional. The method, boiled down:
as §1

Series [13] relates to Human immunodeficiency virus 1. The series is described as follows: Antiviral activity against HIV1 HXB2 infected in human MT4 cells assessed as firefly luciferase activity at 20 uM after 6 to 7 days by chemiluminescence assay. The class given is functional, organism-based. The method, boiled down: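 MT-4 Luc cells (constitutively high luciferase; HIV-1-induced cell death lowers signal), 1×10^3 cells per well, infected with HIV-1 HXB2 (ca. 0.2-10 ng p24) with varying peptide concentrations present. Lysed 6-7 d post-infection; luciferase read by chemiluminescence. Protection from HIV-1-induced death keeps signal high, and a fall in signal also serves as the cytotoxicity read-out.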

The source made the active and inactive calls. The calls are words filed in the database; no cut-off is given here. Where a SMILES comes first, the peptide text is derived from it.

T1 sequence (Q7ZJM1 whole entry): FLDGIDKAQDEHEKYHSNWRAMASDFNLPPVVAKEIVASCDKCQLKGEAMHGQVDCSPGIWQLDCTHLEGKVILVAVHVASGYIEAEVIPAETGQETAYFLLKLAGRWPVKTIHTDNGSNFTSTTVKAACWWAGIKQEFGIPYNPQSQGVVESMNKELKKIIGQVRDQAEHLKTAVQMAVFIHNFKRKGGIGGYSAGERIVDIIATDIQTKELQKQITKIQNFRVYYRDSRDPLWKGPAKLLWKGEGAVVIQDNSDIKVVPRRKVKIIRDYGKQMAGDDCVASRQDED
Chain of Human immunodeficiency virus type 1 integrase (Human immunodeficiency virus 1) (Q7ZJM1 as listed by the source): as the sequence (Q7ZJM1 whole entry) above

Regarding `CC[C@H](C)[C@H](NC(=O)[C@H](CCCNC(=N)N)NC(=O)[C@H](Cc1ccccc1)NC(=O)[C@H](Cc1cnc[nH]1)NC(=O)[C@@H](NC(=O)[C@H](Cc1ccccc1)NC(=O)[C@H](CC(C)C)NC(=O)[C@H](CC(C)C)NC(=O)[C@H](CCC(N)=O)NC(=O)[C@H](CCC(N)=O)NC(=O)[C@H](CC(C)C)NC(C)=O)[C@@H](C)CC)C(=O)NCC(=O)N[C@@H](CCCNC(=N)N)C(=O)N[C@@H](CCCNC(=N)N)C(=O)N[C@@H](CCCNC(=N)N)C(=O)N[C@@H](CCCNC(=N)N)C(=O)N[C@@H](CCCNC(=N)N)C(=O)N[C@@H](CCCNC(=N)N)C(=O)N[C@@H](CCCNC(=N)N)C(=O)N[C@@H](CCCNC(=N)N)C(N)=O`, the figures for the 50% inhibitory concentration (IC50) in series [1], in series [2] and in [9] were 8 nM, 4 nM and greater than 500 nM, respectively. The Activity in series [3] was 15.8%; in series [4] it was 139.7%; in series [5], 84.4%; in [6], “Non-toxic”; in [12], 779.8%. Also, the inhibition result in series [7] was “Dose-dependent effect”. Moreover, the inhibition entry in [8] is “Active”. The inhibition at 0.8 µM in series [10] is 50%. Besides, in series [11], the selectivity ratio stood at 10.

In the case of `CC[C@H](C)[C@H](NC(C)=O)C(=O)N[C@@H](Cc1cnc[nH]1)C(=O)N[C@@H](Cc1ccccc1)C(=O)N[C@@H](CCCNC(=N)N)C(=O)N[C@H](C(=O)NCC(=O)N[C@@H](CCCNC(=N)N)C(=O)N[C@@H](CCCNC(=N)N)C(=O)N[C@@H](CCCNC(=N)N)C(=O)N[C@@H](CCCNC(=N)N)C(=O)N[C@@H](CCCNC(=N)N)C(=O)N[C@@H](CCCNC(=N)N)C(=O)N[C@@H](CCCNC(=N)N)C(=O)N[C@@H](CCCNC(=N)N)C(N)=O)[C@@H](C)CC` (Ac-IHFRIGRRRRRRRR-NH2), in series [6], the Activity entry is “Non-toxic”. Also, the outcome in series [13] was inactive.

Consider `CC(=O)N[C@@H](CC(C)C)C(=O)N[C@@H](CCC(N)=O)C(=O)N[C@@H](CCC(N)=O)C(=O)N[C@@H](CC(C)C)C(=O)N[C@@H](CC(C)C)C(=O)N[C@@H](Cc1ccccc1)C(=O)N[C@@H](CCCNC(=N)N)C(=O)N[C@@H](CCCNC(=N)N)C(=O)N[C@@H](CCCNC(=N)N)C(=O)N[C@@H](CCCNC(=N)N)C(=O)N[C@@H](CCCNC(=N)N)C(=O)N[C@@H](CCCNC(=N)N)C(=O)N[C@@H](CCCNC(=N)N)C(=O)N[C@@H](CCCNC(=N)N)C(N)=O` (Ac-LQQLLFRRRRRRRR-NH2), for which the Activity entry in series [6] is listed as “Non-toxic”.

Take `CC[C@H](C)[C@H](NC(=O)[C@H](C)NC(=O)[C@H](CCC(=O)O)NC(C)=O)C(=O)N[C@H](C(=O)N[C@@H](CCCNC(=N)N)C(=O)N[C@H](C(=O)N[C@@H](CC(C)C)C(=O)N[C@@H](CCC(N)=O)C(=O)N[C@@H](CCC(N)=O)C(=O)N[C@@H](CC(C)C)C(=O)N[C@@H](CC(C)C)C(=O)N[C@@H](Cc1ccccc1)C(=O)N[C@H](C(=O)N[C@@H](Cc1cnc[nH]1)C(=O)N[C@@H](Cc1ccccc1)C(=O)N[C@@H](CCCNC(=N)N)C(=O)N[C@H](C(=O)NCC(=O)N[C@@H](CCCNC(=N)N)C(=O)N[C@@H](CCCNC(=N)N)C(=O)N[C@@H](CCCNC(=N)N)C(=O)N[C@@H](CCCNC(=N)N)C(=O)N[C@@H](CCCNC(=N)N)C(=O)N[C@@H](CCCNC(=N)N)C(=O)N[C@@H](CCCNC(=N)N)C(=O)N[C@@H](CCCNC(=N)N)C(N)=O)[C@@H](C)CC)[C@@H](C)CC)[C@@H](C)CC)[C@@H](C)CC`: the half-maximal inhibitory concentration (IC50) is 6 nM in series [1], 5 nM in [2] and greater than 500 nM in [9]. In addition, the Activity entry in series [6] is “Non-toxic”. For the same compound, in series [13], the outcome was Active.
